In ChEMBL document CHEMBL3865825, “Discovery of novel Tetrahydrobenzo[b]thiophene and pyrrole based scaffolds as potent and selective CB2 receptor ligands: The structural elements controlling binding affinity, selectivity and functionality” (Eur J Med Chem, 2016):
Active and inactive are the calls of the source. The rule behind the calls is not given here.

Legend:
[1] = target: Cannabinoid receptor 1 (Homo sapiens, UniProt P21554); test: Displacement of [3H]-CP-55940 from human CB1 receptor expressed in HEK293 cell membranes after 90 mins by radioligand binding assay
Chain of Cannabinoid receptor 1 (P21554 whole entry): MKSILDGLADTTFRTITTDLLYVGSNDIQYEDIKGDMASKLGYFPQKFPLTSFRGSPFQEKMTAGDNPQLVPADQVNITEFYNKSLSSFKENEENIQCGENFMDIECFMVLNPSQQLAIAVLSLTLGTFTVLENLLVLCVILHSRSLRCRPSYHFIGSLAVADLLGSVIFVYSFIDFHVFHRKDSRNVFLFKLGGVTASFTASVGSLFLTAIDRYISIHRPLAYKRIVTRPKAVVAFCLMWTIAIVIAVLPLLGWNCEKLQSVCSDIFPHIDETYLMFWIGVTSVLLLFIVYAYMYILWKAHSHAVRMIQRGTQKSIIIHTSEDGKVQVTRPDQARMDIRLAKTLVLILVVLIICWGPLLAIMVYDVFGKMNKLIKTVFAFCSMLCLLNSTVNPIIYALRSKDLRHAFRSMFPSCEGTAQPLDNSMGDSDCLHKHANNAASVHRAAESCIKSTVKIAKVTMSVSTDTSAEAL

[2] = target: T1, Cannabinoid receptor 2 (Homo sapiens, UniProt P34972); test: Displacement of [3H]-CP-55940 from human CB2 receptor expressed in HEK293 cell membranes after 90 mins by radioligand binding assay
T1 sequence (P34972 whole entry): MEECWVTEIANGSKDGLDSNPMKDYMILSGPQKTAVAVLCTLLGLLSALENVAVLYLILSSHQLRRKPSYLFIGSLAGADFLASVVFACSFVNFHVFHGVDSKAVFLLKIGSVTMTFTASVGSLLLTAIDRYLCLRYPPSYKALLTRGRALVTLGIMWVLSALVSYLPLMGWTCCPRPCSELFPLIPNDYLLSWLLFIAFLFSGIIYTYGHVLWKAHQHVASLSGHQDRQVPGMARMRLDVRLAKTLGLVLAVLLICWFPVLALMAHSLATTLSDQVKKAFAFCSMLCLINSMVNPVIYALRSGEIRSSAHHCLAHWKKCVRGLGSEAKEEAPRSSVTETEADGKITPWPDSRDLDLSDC
In short: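 Compounds were screened at 1 and 10 µM; those displacing over 50% were run at 0.1nM–10µM. Ki by Cheng-Prusoff from IC50. At least three experiments, duplicate.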

[3] = system: HEK293; test: Selectivity index, ratio of Ki for human CB1 receptor expressed in HEK293 cell membranes to Ki for human CB2 receptor expressed in HEK293 cell membranes; format: cell-based
[4] = target: Cannabinoid receptor 1 (CB1) (Homo sapiens, UniProt P21554); test: Displacement of [3H]-CP-55940 from human CB1 receptor expressed in HEK293 cell membranes at 1 to 10 uM after 90 mins relative to control; conditions: membranes of HEK293 cells expressing human CB1 receptor, probe [3H]-CP-55940
Chain of Cannabinoid receptor 1 (CB1) (P21554 whole entry): as the sequence (P21554 whole entry) above

[5] = target: T1, Cannabinoid receptor 2; test: Displacement of [3H]-CP-55940 from human CB2 receptor expressed in HEK293 cell membranes at 1 to 10 uM after 90 mins relative to control
[6] = target: T1, Cannabinoid receptor 2; test: Inverse agonist activity at human CB2 receptor expressed in CHO-K1 cells assessed as increase in NKH-477-induced intracellular cAMP levels after 30 mins by luminescence assay; format: functional, cell-based
In short: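 CHO-K1 cells stably overexpressing human CB2, plated 30,000 cells/well and held overnight at 37 °C, 5% CO2. Compounds were added with NKH-477 (water-soluble forskolin analogue; 3x of 25µM solution) for 30 min at 37°C. cAMP was read by enzyme-fragment-complementation chemiluminescence. Values are normalized to NKH-477 alone as 100% response. Three independent experiments, triplicate.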

[7] = target: T1, Cannabinoid receptor 2; test: Antagonist activity at human CB2 receptor expressed in CHO-K1 cells assessed as increase in NKH-477-induced intracellular cAMP levels preincubated for 15 mins followed by JWH-133 addition after 30 mins by luminescence assay; format: functional, cell-based
[8] = target: T1, Cannabinoid receptor 2

Structure (SMILES) | Ki [1] [nM] | Ki [2] [nM] | Ratio Ki [3] | inhibition at 1.5 h, up to 10 µM [4] [%] | inhibition [5] [%] | Activity [6] | Activity [7] | IC50 [8] [nM]
CCOC(=O)c1c(NC(=O)CCc2ccccc2)sc2c1CCCC2 | > 10000 | 112 | > 89.4 | > 50 | > 50 |  |  | 
Cc1cc(C(=O)NC2CCCCC2)c(C)n1-c1ccccc1 | > 10000 | 168 | > 59.6 | > 50 | > 50 |  |  | 
CCc1c(C(=O)O)cc(C)n1-c1ccccc1 | > 10000 | > 10000 |  | > 50 | > 50 |  |  | 
Cc1cc(C(=O)NC(C)c2ccccc2)c(C)n1-c1ccccc1 (configuration not stated) | 2620 | 546 | 4.8 | > 50 | > 50 |  |  | 
CCc1c(C(=O)NC23CC4CC(CC(C4)C2)C3)cc(C)n1-c1ccccc1 | 1200 | 6.15 | 195 to 200 | > 50 | > 50 | Active | Active | 398
CCOC(=O)c1c(N)sc2c1CCCC2 | > 10000 | > 10000 |  | > 50 | > 50 |  |  | 
Cc1ccc(Cn2nc(C(=O)N[C@@H]3C(C)(C)[C@@H]4CC[C@@]3(C)C4)cc2-c2ccc(Cl)c(C)c2)cc1 |  |  |  | > 50 | > 50 |  |  | 
CCOC(=O)c1cc(-c2ccccc2)sc1NS(=O)(=O)c1cccc2ccccc12 | > 10000 | > 10000 |  | > 50 | > 50 |  |  | 
CCOC(=O)c1cc(-c2ccccc2)sc1NC(=O)c1ccc2ccccc2c1 | > 10000 | > 10000 |  | > 50 | > 50 |  |  | 
CCOC(=O)c1cc(-c2ccccc2)sc1N(S(=O)(=O)c1ccc2ccccc2c1)S(=O)(=O)c1ccc2ccccc2c1 | > 10000 | > 10000 |  | > 50 | > 50 |  |  | 
Cc1cc(C(=O)NCCc2ccccc2)c(C)n1-c1ccccc1 | 5930 | 584 | 10.2 | > 50 | > 50 |  |  | 
CCc1c(C(=O)NC2CCCCC2)cc(C)n1-c1ccccc1 | 4570 | 171 | > 26.8 | > 50 | > 50 |  |  | 
CCOC(=O)c1c(NS(=O)(=O)c2cccc3ccccc23)sc2c1CCCC2 | > 10000 | 800 | > 12.5 | > 50 | > 50 |  |  | 
CCOC(=O)c1c(NS(C)(=O)=O)sc2c1CCCC2 | > 10000 | > 10000 |  | > 50 | > 50 |  |  | 
CCc1c(C(=O)Nc2ccc3ccccc3c2)cc(C)n1-c1ccccc1 | 633 | 57 | 11.1 | > 50 | > 50 |  |  | 
CCOC(=O)c1cc(-c2ccccc2)sc1NC(=O)c1cccc2ccccc12 | > 10000 | 59.8 | > 167 | > 50 | > 50 |  |  | 

Structure (SMILES) | Ki [1] [nM] | Ki [2] [nM] | Ratio Ki [3] | inhibition at 1.5 h, up to 10 µM [4] [%] | inhibition [5] [%] | Activity [6] | Activity [7] | IC50 [8] [nM]
CCOC(=O)c1cc(-c2ccccc2)sc1NS(=O)(=O)c1ccccc1 | > 10000 | > 10000 |  | > 50 | > 50 |  |  | 
CCOC(=O)c1c(NC(=O)C23CC4CC(CC(C4)C2)C3)sc2c1CCCC2 | 1010 | 2.15 | 469 to 500 | > 50 | > 50 |  |  | 475
Cc1cc(C(=O)O)c(C)n1-c1ccccc1 | > 10000 | > 10000 |  | > 50 | > 50 |  |  | 
CCOC(=O)c1cc(-c2ccccc2)sc1NS(C)(=O)=O | > 10000 | > 10000 |  | > 50 | > 50 |  |  | 
CCOC(=O)c1c(NS(=O)(=O)c2ccc(Cl)cc2)sc2c1CCCC2 | > 10000 | > 10000 |  | > 50 | > 50 |  |  | 
CCOC(=O)c1c(NC(=O)c2cccc3ccccc23)sc2c1CCCC2 | 1370 | 16.8 | 80 to 81.7 | > 50 | > 50 |  |  | 
CCc1c(C(=O)Nc2cccc3ccccc23)cc(C)n1-c1ccccc1 | 505 | 20 | 25 | > 50 | > 50 |  |  | 
Cc1cc(C(=O)Nc2ccc3ccccc3c2)c(C)n1-c1ccccc1 | 281 | 58.3 | 4.82 | > 50 | > 50 |  |  | 
CCOC(=O)c1c(NS(=O)(=O)c2ccccc2)sc2c1CCCC2 | > 10000 | 1990 | > 5.02 | > 50 | > 50 |  |  | 
Cc1cc(C(=O)NC23CC4CC(CC(C4)C2)C3)c(C)n1-c1ccccc1 | 518 | 7.59 | 68.3 | > 50 | > 50 | Active | Active | 109
CCOC(=O)c1cc(-c2ccccc2)sc1NS(=O)(=O)c1ccc(Cl)cc1 | > 10000 | > 10000 |  | > 50 | > 50 |  |  | 
CCOC(=O)c1c(NC(=O)c2ccc3ccccc3c2)sc2c1CCCC2 | > 10000 | 1790 | > 5.6 | > 50 | > 50 |  |  | 
CCOC(=O)c1c(NS(=O)(=O)c2ccc3ccccc3c2)sc2c1CCCC2 | > 10000 | > 10000 |  | > 50 | > 50 |  |  | 
Cc1cc(C(=O)Nc2cccc3ccccc23)c(C)n1-c1ccccc1 | 317 | 84.2 | 3.76 | > 50 | > 50 |  |  | 
CCc1c(C(=O)NCCc2ccccc2)cc(C)n1-c1ccccc1 | > 10000 | 718 | > 13.9 | > 50 | > 50 |  |  | 
CCc1c(C(=O)NC(C)c2ccccc2)cc(C)n1-c1ccccc1 (configuration not stated) | 3740 | 540 | 6.92 | > 50 | > 50 |  |  | 
